Most compounds without a hit are left out; they make up all but 2.9% or so of the library.
S100A4 MyoIIA = blocks human S100A4 binding to myosin IIA peptide. P26447. S100A4/TAMRA-MyoIIA peptide fluorescence polarization. inhibition, % at 10.7 µM. 0.14% of 360,000 active;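 active = mean inhibition of at least 70% across replicates, with every replicate also reaching that level; inconclusive = mean inhibition reaches 70% but some replicates fall short; inactive = mean inhibition below 70%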
Target sequence (P26447 whole entry, looked up): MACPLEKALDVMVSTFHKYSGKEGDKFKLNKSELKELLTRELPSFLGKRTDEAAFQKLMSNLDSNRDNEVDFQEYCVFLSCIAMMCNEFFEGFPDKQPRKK
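Test system: S100A4 monomer protein. Medium: HEPES buffer with Ca2+, pH 7.2. Reagent: fluorescent myosin IIA peptide, 5 nM. Compound dosing: single-point compound testing. Timing: 5 min between mix addition and reading. Benchmarks: DMSO neutral and TFP positive wells.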
Statin myotox sup = suppressors of simvastatin-induced myotoxicity in C2C12 myotubes; rescue of ATP level, % at 7.49 µM; ATP luminescence, 48 h; scaled: DMSO 0, geranylgeraniol control 100; AID 602340; 0.78% of 330,000 active;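 active = mean ATP rescue above about 67%, or every replicate alone reaching that limit, limit read from the data, passing the limit was not always enough; inconclusive = no clear call, values can overlap the other calls; inactive = mean under the limit and some replicate under it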;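 also: myotubes were challenged with 10 µM simvastatin during compound exposure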
DENV2 CPE rescue = inhibitors of DENV2 cytopathic effect. DENV2-infected cells, cytopathic effect rescue, plate reader. CPE inhibition, % at 9.99 µM. 1.7% of 350,000 active. AID 651640; in the data active = CPE inhibition above about 20%, passing the limit was not always enough; inconclusive = no clear call, values can overlap the other calls; tested in BHK-21 cells;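 also: 0% = median of neutral control wells and 100% = median of positive control wells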
SIRT5 inh = inhibitors of human sirtuin-5 desuccinylase | Q9NXA8 | Purified SirT5, succinyl-peptide AMC, trypsin-coupled fluorescence | inhibition, % at 15 µM | 1.1% of 330,000 active; in the data active = inhibition above about 15%; inconclusive = no clear call, values can overlap the other calls
Target sequence (Q9NXA8 whole entry, looked up): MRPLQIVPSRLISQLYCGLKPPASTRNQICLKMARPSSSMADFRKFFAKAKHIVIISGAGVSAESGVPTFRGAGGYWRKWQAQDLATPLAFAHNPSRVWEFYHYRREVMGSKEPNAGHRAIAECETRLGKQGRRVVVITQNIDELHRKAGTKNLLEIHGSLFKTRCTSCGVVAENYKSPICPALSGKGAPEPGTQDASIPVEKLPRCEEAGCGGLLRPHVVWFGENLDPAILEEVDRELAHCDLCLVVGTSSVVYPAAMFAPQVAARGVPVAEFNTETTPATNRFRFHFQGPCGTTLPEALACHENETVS
PGC1a acetyl inh = lowers PGC1a acetylation signal in U2OS cells. AlphaScreen anti-acetyl-lysine; with virally co-expressed GCN5 acetyltransferase. inhibition, % at 15.6 µM. 0.17% of 350,000 active;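 active = every replicate shows inhibition of at least 40%; inconclusive = mean inhibition at least 40% but some replicate below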;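 also: 0% = neutral control wells and 100% = positive control wells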
* = called active by the depositor; ? = inconclusive; / = no result shown.

SMILES	S100A4 MyoIIA	Statin myotox sup	DENV2 CPE rescue	SIRT5 inh	PGC1a acetyl inh
CCn1cc(C(=O)O)c(=O)c2cc(F)c(N3CCN(C)CC3)cc21	-5.1	2.5	27.9*	1.3	0.6
CCc1nc2ccc(C(=O)N3CCCC(C(N)=O)C3)cn2c1N(C=O)CC (stereo unspecified)	3.8	4.8	26.5*	1.8	/
C[C@H](CO)N1C[C@H](C)[C@@H](CN(C)C(=O)Cc2ccccc2)Oc2ncc(C#CCN(C)C)cc2C1=O	-3.4	4.4	3.8	2.1	7.6
COc1ccc(S(=O)(=O)N2CCN(CC(=O)NC3CC3)CC2)cc1	-2.7	3.6	23.3*	2.1	/
Cc1cccc(NC(=O)C2C(c3ccccc3)C2(Cl)Cl)c1 (stereo unspecified)	3.7	/	3.9	0.0	/
COc1ccc(NC(=O)Nc2ccc3c(c2)C(=O)N([C@H](C)CO)C[C@H](C)[C@@H](CN(C)C(=O)Cc2ccccc2)OCCCC[C@H](C)O3)cc1	1.6	/	58.1*	4.9	-7.0
Cc1cc(Cl)ccc1OC(C)C(=O)Nc1ccccc1N1CCOCC1 (stereo unspecified)	/	93.9*	/	/	-14.7
Cc1ccc(-c2nnn(CC(=O)N(c3ccc(F)cc3)C(C(=O)NC(C)(C)C)c3ccco3)n2)o1 (stereo unspecified)	/	83.3*	/	/	4.6
CN(C)C(=O)[C@@H]1[C@@H](CO)[C@@H]2Cn3c(ccc(-c4ccccc4)c3=O)[C@@H]2N1Cc1ccccc1	14.3	25.1	-2.0	23.4*	/
COc1ccc(NC(=O)Nc2ccc3c(c2)CC(=O)N([C@H](C)CO)C[C@H](C)[C@@H](CN(C)S(=O)(=O)c2ccc(C)cc2)O3)cc1	-5.2	/	-0.8	15.1*	8.0
Cc1noc(C)c1S(=O)(=O)N(C)C[C@@H]1Oc2ccc(NC(=O)CCCN(C)C)cc2CC(=O)N([C@@H](C)CO)C[C@H]1C	-0.3	-19.0	17.4	-5.2	10.8
Cc1cccc(S(=O)(=O)N(C)C[C@H]2OCc3ccccc3-c3c(n(C)c4ccccc34)C(=O)N([C@H](C)CO)C[C@H]2C)c1	7.1	60.8	7.6	18.4*	-22.3
C[C@@H]1CCCCO[C@@H](CN(C)C(=O)C2CCCCC2)[C@H](C)CN([C@H](C)CO)C(=O)c2cc(NC(=O)Nc3cccc4ccccc34)ccc2O1	-21.6	/	23.3*	4.6	-5.3
COCC(=O)Nc1nc(-c2ccc(C)cc2)c(C)s1	/	122.9*	/	/	-2.6
CC(=O)N1CC(=O)N2[C@H](CO)[C@@H](c3ccc(C#Cc4cccnc4)cc3)[C@@H]2C1	8.5	/	26.5*	-2.2	-0.9
CC1(OC(=O)CCc2ccccc2)C(=O)C=C2C=C(c3ccc(C#N)cc3)N(CC3CC3)C=C2C1=O (stereo unspecified)	-0.1	11.4	11.7	-0.6	-3.8
Cc1ccc(S(=O)(=O)Nc2ccc3c(c2)C(=O)N([C@H](C)CO)C[C@H](C)[C@@H](CN(C)S(=O)(=O)c2ccccc2)OCCCC[C@H](C)O3)cc1	-2.4	/	0.6	9.5	-7.9
Cc1ccc(-c2nnn(CC(=O)N(c3ccc(F)cc3)C(C(=O)NC3CCCC3)c3ccco3)n2)o1 (stereo unspecified)	6.2	/	2.6	2.6	0.5
Cc1ccccc1CNS(=O)(=O)c1ccc2c(c1)C(C)(C)C(=O)N2C	-10.0	8.6	-3.2	-1.4	-3.6
COCCNC(=O)CCCn1c(=O)c2cc(OC)c(OC)cc2n(CC(=O)c2cccc(OC)c2)c1=O	0.1	12.9	2.8	19.1*	-3.7
COc1cccc(-c2ccc([C@H]3[C@H](C#N)N(C(=O)Cc4ccccc4)[C@H]3CO)cc2)c1	-3.8	23.3	9.9	-1.9	-15.4
COC(=O)C[C@@H]1C=C[C@H](NS(=O)(=O)c2ccc(OC)cc2)[C@H](CO)O1	-3.5	-11.4	-1.7	-2.2	5.1
C[C@@H]1CN([C@H](C)CO)C(=O)c2cc(NC(=O)Cc3ccccc3)ccc2O[C@@H]1CN(C)S(=O)(=O)c1cn(C)cn1	-1.1	-26.6	3.7	-2.4	-3.0
COCCNC(=O)C[C@@H]1C[C@H]2c3cc(NS(=O)(=O)c4ccccc4)ccc3O[C@H]2[C@H](CO)O1	-10.0	-1.6	1.2	-6.4	1.9
COCC(=O)Nc1ccc2c(c1)[C@@H]1C[C@@H](CC(=O)NCc3cc(F)ccc3F)O[C@@H](CO)[C@@H]1O2	/	3.3	1.0	/	1.8
CC(C)NC(=O)Nc1ccc2c(c1)CC(=O)N([C@@H](C)CO)C[C@@H](C)[C@@H](CN(C)C(=O)Nc1cccc3ccccc13)O2	1.8	52.6	10.5	-1.9	3.3
